The target in assay [1] is T1, GABA-A receptor; alpha-1/beta-2/gamma-2 (Homo sapiens) (UniProt P14867+P47870+P18507). Description: Agonist activity at human GABAA alpha1beta2gamma2S receptor expressed in HEK293 cells by patch clamp electrophysiology assay relative to GABA. In kind it is cell-based. On the technique in general: In patch-clamp work, channel activity is measured electrically.
Assay [2] concerns the target T2, GABA A receptor alpha-2/beta-2/gamma-2 (Homo sapiens, UniProt P18507+P47869+P47870).
T2 sequence (P47870 whole entry): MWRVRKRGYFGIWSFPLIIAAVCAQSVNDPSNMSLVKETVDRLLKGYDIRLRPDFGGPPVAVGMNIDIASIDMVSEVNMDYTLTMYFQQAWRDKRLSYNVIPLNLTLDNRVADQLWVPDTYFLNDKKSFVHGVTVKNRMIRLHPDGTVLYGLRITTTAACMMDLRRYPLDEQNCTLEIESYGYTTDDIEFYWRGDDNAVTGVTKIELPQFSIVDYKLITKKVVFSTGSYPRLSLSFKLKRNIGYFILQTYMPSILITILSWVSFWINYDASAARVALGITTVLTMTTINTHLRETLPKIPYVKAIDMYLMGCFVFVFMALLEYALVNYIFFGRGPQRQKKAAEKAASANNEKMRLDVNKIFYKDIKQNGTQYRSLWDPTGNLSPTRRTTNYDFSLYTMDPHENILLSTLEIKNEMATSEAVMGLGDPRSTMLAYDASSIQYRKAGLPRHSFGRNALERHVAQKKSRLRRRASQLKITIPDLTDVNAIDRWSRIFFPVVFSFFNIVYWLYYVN
T2 sequence (P18507 whole entry): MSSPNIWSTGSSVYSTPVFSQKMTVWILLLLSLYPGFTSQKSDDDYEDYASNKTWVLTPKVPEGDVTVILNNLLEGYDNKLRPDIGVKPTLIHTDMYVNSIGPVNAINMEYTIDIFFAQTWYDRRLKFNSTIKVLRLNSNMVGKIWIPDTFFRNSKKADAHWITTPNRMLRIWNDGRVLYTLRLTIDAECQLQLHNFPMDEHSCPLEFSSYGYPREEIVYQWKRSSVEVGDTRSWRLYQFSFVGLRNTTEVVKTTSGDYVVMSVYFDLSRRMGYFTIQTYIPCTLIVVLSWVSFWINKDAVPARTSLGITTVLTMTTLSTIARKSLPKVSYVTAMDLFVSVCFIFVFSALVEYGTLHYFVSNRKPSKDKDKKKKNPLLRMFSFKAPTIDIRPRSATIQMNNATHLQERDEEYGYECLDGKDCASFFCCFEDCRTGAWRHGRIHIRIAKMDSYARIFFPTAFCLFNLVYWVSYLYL
T2 sequence (P47869 whole entry): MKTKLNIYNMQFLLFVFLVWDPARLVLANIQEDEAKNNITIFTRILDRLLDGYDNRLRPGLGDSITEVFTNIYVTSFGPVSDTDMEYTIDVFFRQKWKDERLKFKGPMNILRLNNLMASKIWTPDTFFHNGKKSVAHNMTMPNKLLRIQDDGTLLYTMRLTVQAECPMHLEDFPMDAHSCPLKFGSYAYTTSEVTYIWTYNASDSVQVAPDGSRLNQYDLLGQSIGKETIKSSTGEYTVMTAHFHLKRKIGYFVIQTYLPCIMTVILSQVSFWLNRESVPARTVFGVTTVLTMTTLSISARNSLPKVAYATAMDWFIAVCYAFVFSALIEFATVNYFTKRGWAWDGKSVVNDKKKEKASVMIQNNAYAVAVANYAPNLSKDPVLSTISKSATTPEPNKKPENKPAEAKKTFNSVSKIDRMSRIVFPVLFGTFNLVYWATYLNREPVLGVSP
As to the kind of experiment: Agonist activity at human GABAA alpha2beta2gamma2S receptor expressed in TSA201 cells after 1 min by FLIPR assay. In kind it is cell-based. A digest of the protocol: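 tsA201 cells transfected with 1 μg α (1, 2, 3 or 5), 1 μg β2 and 3 μg γ2S cDNA (Polyfect). Cells replated onto poly-D-lysine plates and assayed 16–24 h later. Loaded with FMP blue dye in Krebs buffer pH 7.4 for 30 min at 37 °C.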

The nature of assay [3]: Agonist activity at human GABAA alpha5beta2gamma2S receptor expressed in TSA201 cells after 1 min by FLIPR assay. In kind it is cell-based. Conditions: tsA201, 1 min.
Assay [4] has as its target T1, GABA-A receptor; alpha-1/beta-2/gamma-2 (Homo sapiens). As to the kind of experiment: Agonist activity at human GABAA alpha1beta2gamma2S receptor expressed in TSA201 cells after 1 min by FLIPR assay relative to GABA. In kind it is cell-based. A digest of the protocol:
(§1)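 tsA201 cells transfected with 1 μg α (1, 2, 3 or 5), 1 μg β2 and 3 μg γ2S cDNA (Polyfect). Cells replated onto poly-D-lysine plates and assayed 16–24 h later. Loaded with FMP blue dye in Krebs buffer pH 7.4 for 30 min at 37 °C. Fluorescence (ex 530/em 560 nm) read before and up to 1 min after agonist addition. ΔFU concentration-response curves; duplicate, ≥3 experiments.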

In assay [5] the target is T3, GABA-A receptor; alpha-1/beta-2/gamma-2 (Homo sapiens, UniProt P14867+P18507+P47870).
T3 sequence (P14867 whole entry): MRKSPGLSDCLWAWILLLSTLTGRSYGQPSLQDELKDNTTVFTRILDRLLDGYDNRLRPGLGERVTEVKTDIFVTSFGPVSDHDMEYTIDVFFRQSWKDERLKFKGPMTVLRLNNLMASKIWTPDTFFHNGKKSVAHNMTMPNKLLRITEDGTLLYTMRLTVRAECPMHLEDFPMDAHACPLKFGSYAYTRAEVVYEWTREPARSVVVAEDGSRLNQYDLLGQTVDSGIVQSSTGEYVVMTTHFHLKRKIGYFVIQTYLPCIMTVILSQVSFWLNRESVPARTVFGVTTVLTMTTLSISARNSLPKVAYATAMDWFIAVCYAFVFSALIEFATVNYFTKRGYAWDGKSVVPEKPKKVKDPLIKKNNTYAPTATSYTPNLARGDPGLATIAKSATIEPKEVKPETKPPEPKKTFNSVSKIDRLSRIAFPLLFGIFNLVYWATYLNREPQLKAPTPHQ
T3 sequence (P47870 whole entry): T2 sequence (P47870 whole entry)
T3 sequence (P18507 whole entry): T2 sequence (P18507 whole entry)
Description: Agonist activity at human GABAA alpha1beta2gamma2S receptor expressed in HEK293 cells by patch clamp electrophysiology assay. In kind it is cell-based.

The target of assay [6] is Gamma-aminobutyric acid receptor subunit rho-1 (Homo sapiens, UniProt P24046). Description: Agonist activity at human GABAA rho1 receptor expressed in TSA201 cells after 1 min by FLIPR assay relative to GABA. In kind it is cell-based. The gist of the method: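 tsA201 cells transfected with 5 μg human ρ1 cDNA, then plated on poly-D-lysine plates for 16–24 h. Loaded with FLIPR membrane potential blue dye in Krebs buffer (pH 7.4), 30 min at 37 °C. Emission at 560 nm (excitation 530 nm) recorded before and up to 1 min after agonist addition. Curves fitted from ΔFU; duplicate, at least three times.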
Chain of Gamma-aminobutyric acid receptor subunit rho-1 (P24046 whole entry): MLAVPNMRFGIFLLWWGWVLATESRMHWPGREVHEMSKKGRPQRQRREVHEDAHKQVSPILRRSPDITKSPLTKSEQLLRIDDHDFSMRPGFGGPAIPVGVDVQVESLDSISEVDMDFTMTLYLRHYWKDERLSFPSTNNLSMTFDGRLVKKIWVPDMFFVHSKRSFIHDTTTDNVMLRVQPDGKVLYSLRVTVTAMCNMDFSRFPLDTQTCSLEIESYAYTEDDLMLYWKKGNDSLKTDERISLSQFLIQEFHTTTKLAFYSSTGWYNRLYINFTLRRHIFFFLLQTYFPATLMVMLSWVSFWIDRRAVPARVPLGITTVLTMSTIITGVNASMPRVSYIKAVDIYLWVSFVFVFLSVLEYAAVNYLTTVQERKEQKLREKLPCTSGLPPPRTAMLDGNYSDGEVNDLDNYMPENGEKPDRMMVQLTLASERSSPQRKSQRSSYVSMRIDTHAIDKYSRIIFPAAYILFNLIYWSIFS

Assay [7] deals with TSA201. Description: Agonist activity at human GABAA alpha5beta2gamma2S receptor expressed in TSA201 cells after 1 min by FLIPR assay relative to GABA. In kind it is cell-based. The gist of the method: as §1
The nature of assay [8]: Displacement of [3H]muscimol from GABAA receptor in rat synaptic membrane after 60 mins by scintillation counting analysis. The class given is cell membranes. The gist of the method: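 Membranes from cortex and central hemispheres of male SPRD rat brains, washed repeatedly in 50 mM Tris-HCl pH 7.4. 70–80 μg protein per well incubated with [3H]muscimol. Separated by GF/C filtration with ice-cold buffer washes; bound radioactivity counted by scintillation. Nonspecific binding defined with 1.0 mM GABA.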
On the technique in general: In a radioligand displacement assay an active substance lowers the binding of a labelled ligand.

Experimental findings from ChEMBL document CHEMBL2311400, “Synthesis and biological evaluation of 4-(aminomethyl)-1-hydroxypyrazole analogues of muscimol as γ-aminobutyric acid(a) receptor agonists” (J Med Chem, 2013) are described below.

With `NCc1cnn(O)c1`, the Rmax turned out to be 69% in assay [1], 77% in assay [4], 77% in assay [6] and 77% in assay [7]. The EC50 in assay [2] is 4500 nM; in assay [3] (read-out: EC50) it was 780 nM; in assay [3] (read-out: pEC50 (converted)), 794 nM; in assay [5] it was 19000 nM. In addition, the Ki (in general, a measure of affinity in units of concentration, obtained from inhibition or displacement) in assay [8] came to 220 nM. In assay [8], the pKi (commonly the negative decadic logarithm of the Ki, by convention in mol/L) is listed as 6.68.
